Results from ChEMBL document CHEMBL1122866, “3-Phenyl-1-indanamines. Potential antidepressant activity and potent inhibition of dopamine, norepinephrine, and serotonin uptake” (J Med Chem, 1985).

Legend:
Type in all cases: functional
Mus musculus [1] = species on record: Mus musculus; assay: Antagonistic activity against tetrabenazine-induced ptosis in mice.
Procedure, shortened: (§1)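 Mice dosed intraperitoneally; the result is reported as the ED50 in μmol/kg with a range in parentheses. Test compounds are racemates of >95% isomeric purity by TLC.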

[2] = biological target: Norepinephrine transporter (Rattus norvegicus, UniProt Q9WTR4); assay: Inhibition of noradrenaline uptake in rat synaptosomal fraction
Procedure, shortened: (§2)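 Synaptosomal uptake of DA, NE or 5-HT measured. The IC50 is in nM and is the mean of at least two determinations, each using five test concentrations in triplicate.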

[3] = biological target: Sodium-dependent dopamine transporter (Rattus norvegicus, UniProt P23977); assay: Inhibition of dopamine uptake in rat synaptosomal fraction
[4] = biological target: Sodium-dependent serotonin transporter (Rattus norvegicus, UniProt P31652); assay: Inhibition of 5-HT uptake in rat synaptosomal fraction; procedure, shortened: as §2
Mus musculus [5] = species on record: Mus musculus; assay: Antagonistic activity against 5-HTP induced potentiation in mice; procedure, shortened: as §1
Mus musculus [6] = species on record: Mus musculus; assay: Antagonistic activity against tetrabenazine-induced ptosis in mice; procedure, shortened: as §1

Sodium-dependent dopamine transporter, sequence (P23977 whole entry): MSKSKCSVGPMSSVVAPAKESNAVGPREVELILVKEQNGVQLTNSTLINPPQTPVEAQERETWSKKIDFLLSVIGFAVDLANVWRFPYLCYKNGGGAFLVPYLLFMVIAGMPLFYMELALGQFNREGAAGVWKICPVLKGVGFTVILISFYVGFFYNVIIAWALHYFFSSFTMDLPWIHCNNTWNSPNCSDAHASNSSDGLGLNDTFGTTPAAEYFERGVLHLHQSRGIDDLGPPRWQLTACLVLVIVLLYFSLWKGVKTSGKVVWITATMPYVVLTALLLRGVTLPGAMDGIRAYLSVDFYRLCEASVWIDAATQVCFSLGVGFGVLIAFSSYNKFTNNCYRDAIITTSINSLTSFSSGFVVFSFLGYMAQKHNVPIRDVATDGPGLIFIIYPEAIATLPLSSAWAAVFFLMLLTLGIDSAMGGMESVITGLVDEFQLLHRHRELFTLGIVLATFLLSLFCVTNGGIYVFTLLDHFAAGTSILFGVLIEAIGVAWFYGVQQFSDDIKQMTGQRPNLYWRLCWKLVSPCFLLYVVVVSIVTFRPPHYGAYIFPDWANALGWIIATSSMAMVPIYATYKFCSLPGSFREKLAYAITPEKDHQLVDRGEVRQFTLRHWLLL
Sodium-dependent serotonin transporter, sequence (P31652 whole entry): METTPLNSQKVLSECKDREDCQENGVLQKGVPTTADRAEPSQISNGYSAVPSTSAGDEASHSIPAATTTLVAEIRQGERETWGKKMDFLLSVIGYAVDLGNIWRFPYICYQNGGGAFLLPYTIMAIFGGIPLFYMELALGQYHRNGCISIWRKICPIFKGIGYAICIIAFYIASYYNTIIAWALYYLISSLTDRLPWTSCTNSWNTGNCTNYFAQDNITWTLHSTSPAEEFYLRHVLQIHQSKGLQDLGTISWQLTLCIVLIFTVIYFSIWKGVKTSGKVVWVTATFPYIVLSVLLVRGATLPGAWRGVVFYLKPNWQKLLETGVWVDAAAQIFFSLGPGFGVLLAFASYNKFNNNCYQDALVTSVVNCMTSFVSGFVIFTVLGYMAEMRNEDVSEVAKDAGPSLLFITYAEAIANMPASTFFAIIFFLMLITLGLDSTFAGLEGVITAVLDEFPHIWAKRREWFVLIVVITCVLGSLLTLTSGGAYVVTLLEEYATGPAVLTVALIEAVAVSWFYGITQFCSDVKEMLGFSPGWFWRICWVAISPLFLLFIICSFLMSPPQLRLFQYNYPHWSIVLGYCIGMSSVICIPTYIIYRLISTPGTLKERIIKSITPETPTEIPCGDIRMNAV
Norepinephrine transporter, sequence (Q9WTR4 whole entry): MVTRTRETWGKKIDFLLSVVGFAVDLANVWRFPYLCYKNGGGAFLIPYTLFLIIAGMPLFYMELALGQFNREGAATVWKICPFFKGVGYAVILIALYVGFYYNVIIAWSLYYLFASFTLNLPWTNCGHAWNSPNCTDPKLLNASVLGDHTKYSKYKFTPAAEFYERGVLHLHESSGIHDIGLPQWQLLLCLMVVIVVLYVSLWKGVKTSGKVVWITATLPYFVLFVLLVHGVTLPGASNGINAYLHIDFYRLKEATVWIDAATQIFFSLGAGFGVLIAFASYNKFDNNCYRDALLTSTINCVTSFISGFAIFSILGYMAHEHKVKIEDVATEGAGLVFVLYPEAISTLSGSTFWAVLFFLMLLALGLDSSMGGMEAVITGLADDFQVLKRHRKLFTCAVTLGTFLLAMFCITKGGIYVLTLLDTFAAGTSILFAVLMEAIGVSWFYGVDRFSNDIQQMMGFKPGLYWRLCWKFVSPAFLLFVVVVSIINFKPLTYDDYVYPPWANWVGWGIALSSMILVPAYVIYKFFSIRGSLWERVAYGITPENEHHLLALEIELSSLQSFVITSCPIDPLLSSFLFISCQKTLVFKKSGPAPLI

| SMILES | ED50 (Mus musculus [1]; Mus musculus, read-out: ED50) [µmol/kg] | IC50 [2] [nM] | IC50 [3] [nM] | IC50 [4] [nM] | ED50 (Mus musculus [5]) [µmol/kg] | ED50 (Mus musculus [1]) [µmol/kg] | ED50 (Mus musculus [6]) [µM/kg] | ED50 (Mus musculus [6]; Mus musculus, read-out: ED50) [µmol/kg] |
| --- | --- | --- | --- | --- | --- | --- | --- | --- |
| CN(C)C1CC(c2ccc(F)c(F)c2)c2ccccc21 (stereo not given) [listing 1 of 2 here] | 7.1 | 62 | 250 | 20 | – | – | – | – |
| CNC1CC(c2ccc(C(F)(F)F)cc2)c2ccccc21 (stereo not given) | 58 | 67 | 160 | 4.7 | 45 | – | – | – |
| CN(C)C1CC(c2ccc(Br)cc2)c2ccccc21 (stereo in doubt; 65) | – | 4.3 | 83 | 0.14 | – | 2.3 | – | – |
| CN1CCN(C2CC(c3ccc(Cl)c(Cl)c3)c3ccccc32)CC1 (stereo in doubt; (-)-102) | – | – | 2.3 | – | – | – | 69 | – |
| CN(C)C1CC(c2ccc(F)cc2)c2ccc(C(F)(F)F)cc21 (stereo in doubt; 57) | 116 | 85 | 240 | 43 | – | – | – | – |
| CNC1CC(c2ccc(Cl)cc2)c2ccccc21 (stereo not given) | – | 0.51 | 5.6 | 4 | – | >155 | – | – |
| CNC1CC(c2ccccc2)c2ccccc21 (stereo not given) | > 154 | 320 | 1400 | 210 | 211 | – | – | – |
| CN(C)C1CC(c2ccc(Br)cc2)c2ccccc21 (stereo in doubt; 37) | – | 28 | 54 | 0.04 | – | 9.8 | – | – |
| CN(C)C1CC(c2cccc(Cl)c2)c2ccccc21.Cl (stereo in doubt; 40) | – | 15 | 71 | 36 | – | 10 | – | – |
| CN(C)C1CC(c2ccccc2)c2ccccc21.Cl (stereo in doubt; 31) | – | 130 | 600 | 150 | – | 17 | – | – |
| CN(C)C1CC(c2ccc(Cl)cc2)c2ccccc21 (stereo in doubt; 63) | 43 | 4.4 | 190 | 0.34 | – | – | – | – |
| CN1CCN(C2CC(c3ccc(Cl)c(Cl)c3)c3ccccc32)CC1 (single isomer, unassigned; (-)) | – | – | 10 | – | – | – | 26 | – |
| CNC1CC(c2ccc(Br)cc2)c2ccccc21 (stereo in doubt; 36) | 47 | 0.3 | 2.5 | 0.28 | – | – | – | – |
| CNC1CC(c2ccc(F)c(F)c2)c2ccccc21.Cl (stereo in doubt; 68) | – | 33 | 150 | 4.6 | – | 23 | – | – |
| CN(C)C1CC(c2ccc(F)cc2)c2ccc(F)cc21.Cl (stereo not given) | – | 350 | 620 | 18 | – | 28 | – | – |
| CN(C)C1CC(c2ccc(Cl)cc2)c2ccccc21 (stereo in doubt; 35) | – | 23 | 140 | 0.64 | – | 56 | – | – |
| Clc1ccc(C2CC(N3CCCCC3)c3ccccc32)cc1Cl (stereo in doubt; 100) | > 104 | 79 | 79 | 420 | – | – | – | – |
| CN(C)C1CC(c2ccc(Cl)cc2Cl)c2ccccc21.Cl (stereo in doubt; 49) | – | 90 | 2000 | 0.58 | – | 23 | – | – |
| CNC1CC(c2ccc(Cl)cc2Cl)c2ccccc21.Cl (stereo in doubt; 74) | – | 6.1 | 100 | 21 | – | 98 | – | – |
| CNC1CC(c2ccc(Cl)cc2)c2ccccc21.Cl (stereo not given) | – | 24 | 120 | 0.65 | – | 376 | – | – |

| SMILES | ED50 (Mus musculus [1]; Mus musculus, read-out: ED50) [µmol/kg] | IC50 [2] [nM] | IC50 [3] [nM] | IC50 [4] [nM] | ED50 (Mus musculus [5]) [µmol/kg] | ED50 (Mus musculus [1]) [µmol/kg] | ED50 (Mus musculus [6]) [µM/kg] | ED50 (Mus musculus [6]; Mus musculus, read-out: ED50) [µmol/kg] |
| --- | --- | --- | --- | --- | --- | --- | --- | --- |
| CN1CCN(C2CC(c3ccc(Cl)c(Cl)c3)c3ccccc32)CC1 (stereo in doubt; 102) | – | – | 4.4 | – | – | – | 100 | – |
| CNC1CC(c2ccc(F)c(F)c2)c2ccccc21.Cl (stereo in doubt; 41) | – | 1.6 | 21 | 49 | – | 58 | – | – |
| CNC1CC(c2ccc(Cl)c(Cl)c2)c2ccc(F)cc21.Cl (stereo in doubt; 50) | – | 0.71 | 0.12 | 2.3 | – | 33 | – | – |
| CNC1CC(c2ccc(Cl)c(Cl)c2)c2ccc(F)cc21.Cl (stereo in doubt; 76) | – | 14 | 5 | 0.75 | – | 15 | – | – |
| CNCCCC1(c2ccccc2)SC(C)(C)c2ccccc21 (stereo not given) | 2.3 | 0.79 | 9300 | 850 | > 115 | – | – | – |
| CCN(CC)C1CC(c2ccc(Cl)c(Cl)c2)c2ccccc21.Cl (stereo in doubt; 85) | – | 0.56 | 2.1 | 2.8 | – | 52 | – | – |
| CN(C)C1CC(c2ccc(F)cc2)c2ccccc21.Cl (stereo in doubt; 33) | – | 100 | 320 | 33 | – | 7.8 | – | – |
| CN(C)C1CC(c2ccc(F)c(F)c2)c2ccccc21 (stereo not given) [listing 2 of 2 here] | – | 29 | 180 | 1.3 | – | 13 | – | – |
| CNC1CC(c2ccc(Cl)c(Cl)c2)c2ccc(O)cc21 (stereo in doubt; 54) | – | 0.82 | 0.52 | 2.5 | – | – | 21 | – |
| CN(C)C1CC(c2ccc(Cl)c(Cl)c2)c2ccc(F)cc21 (stereo in doubt; 51) | > 111 | 21 | 12 | 1.1 | – | – | – | – |
| CCCNC1CC(c2ccc(Cl)c(Cl)c2)c2ccccc21.Cl (stereo in doubt; 87) | – | 0.66 | 6.6 | 150 | – | 68 | – | – |
| CNC1CC(c2cccc(Cl)c2)c2ccccc21.Cl (stereo in doubt; 39) | – | 0.12 | 14 | 41 | – | 45 | – | – |
| CNC1CC(c2cccc(Cl)c2)c2ccccc21.Cl (stereo in doubt; 66) | – | 19 | 220 | 6.8 | – | 119 | – | – |
| CCCN(CCC)C1CC(c2ccc(Cl)c(Cl)c2)c2ccccc21.Cl (stereo in doubt; 89) | – | 73 | 150 | 720 | – | 25 | – | – |
| CNC1CC(c2ccc(Cl)c(C(F)(F)F)c2)c2ccccc21 (stereo not given) | > 110 | 25 | 3500 | 4.2 | 55 | – | – | – |
| CN(C)C1CC(c2cccc(Cl)c2)c2ccccc21.Cl (stereo in doubt; 67) | – | 0.77 | 54 | 2.6 | – | 85 | – | – |
| CNC1CC(c2ccc(Cl)cc2Cl)c2ccccc21.Cl (stereo in doubt; 48) | – | 15 | 510 | 0.91 | – | 19 | – | – |
| CN(C)C1CC(c2ccc(Cl)c(Cl)c2)c2ccc(O)cc21 (stereo not given) | – | 16 | 7.9 | 0.37 | – | – | – | 22 |
| CN(C)CCCC1(c2ccc(F)cc2)OCc2cc(C#N)ccc21 (stereo not given) [CITALOPRAM] | – | – | – | – | – | – | – | 51 |
| CNC1CC(c2ccc(Br)cc2)c2ccccc21.Cl (stereo in doubt; 64) | – | 8.8 | 67 | 0.16 | – | 29 | – | – |
